Measurements from ChEMBL document CHEMBL3525900, “Pharmacokinetics, distribution, and metabolism of [14C]sunitinib in rats, monkeys, and humans” (Drug Metab Dispos, 2012).

Legend:
[1] = tested on: Adrenal; assay: Drug concentration in male albino rat adrenal assessed as radioactivity per gram of tissue at 20 mg/kg administered as single dose via gastric gavage measured after 168 hrs by autoradiographic analysis; format: ADME, organism-based; parameters: dose 20 mg/kg, dosed compound name [14C]Sunitinib; settings: in vivo, po
[2] = tested on: Rattus norvegicus; assay: AUC (0 to infinity) as total radioactivity in male Sprague-Dawley rat plasma at 15 mg/kg, po administered as single dose by LC/MS/MS analysis; format: ADME, organism-based; parameters: time infinity, dose 15 mg/kg, dosed compound name [14C]Sunitinib, route oral; settings: in vivo
Procedure, shortened: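 Single dose of [14C]sunitinib L-malate as free base, 50 µCi/kg. IV dose was 5 mg/kg by tail vein in 5 females. Oral dose was 15 mg/kg by gavage in 3 females and 3 males. Total radioactivity was by scintillation counting. […] Cmax was read from raw data, t½ by log-linear regression, AUC by linear trapezoidal rule.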

[3] = tested on: Homo sapiens; assay: Terminal half life as total radioactivity in human plasma at 50 mg, po administered as single dose measured up to 24 hrs by LC/MS/MS analysis; format: ADME, organism-based; parameters: dosed compound name [14C]Sunitinib; settings: in vivo
[4] = tested on: Zone of skin; assay: Drug concentration in male Lister Hooded pigmented rat abdomen skin assessed as radioactivity per gram of tissue at 20 mg/kg administered as single dose via gastric gavage measured after 336 hrs by autoradiographic analysis; format: ADME, organism-based; parameters: dose 20 mg/kg, dosed compound name [14C]Sunitinib; settings: in vivo, po
[5] = tested on: Small intestine; assay: Drug concentration in male Lister Hooded pigmented rat small intestine assessed as radioactivity per gram of tissue at 20 mg/kg administered as single dose via gastric gavage measured after 24 hrs by autoradiographic analysis; format: ADME, organism-based; parameters: dose 20 mg/kg, dosed compound name [14C]Sunitinib; settings: in vivo, po
[6] = tested on: Ovary; assay: Drug concentration in female albino rat ovary assessed as radioactivity per gram of tissue at 20 mg/kg administered as single dose via gastric gavage measured after 6 hrs by autoradiographic analysis; format: ADME, organism-based, Female gonad; parameters: dose 20 mg/kg, dosed compound name [14C]Sunitinib; settings: in vivo, po
Procedure, shortened: (§1)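 Sprague Dawley albino rats, ca 7-8 weeks old, dosed once by gastric gavage with [14C]sunitinib L-malate (15 mg freebase/kg, 100 µCi/kg). One male and one female killed by CO2 at 3, 6, 24, 72 and 168 h. Carcasses frozen in solid CO2/hexane, embedded and cut into 30 µm sagittal sections, then freeze-dried. Radioactivity quantified by whole-body autoradiography against standards by regression, background subtracted.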

[7] = tested on: Rattus norvegicus; assay: Drug recovery in cage residue of female Sprague-Dawley rat at 5 mg/kg, iv administered as single dose during 0 to 72 hrs by liquid scintillation counting; format: ADME, organism-based; parameters: dose 5 mg/kg, dosed compound name [14C]Sunitinib, route intravenous; settings: in vivo
[8] = Drug concentration in male Lister Hooded pigmented rat testis assessed as radioactivity per gram of tissue at 20 mg/kg administered as single dose via gastric gavage measured after 24 hrs by autoradiographic analysis; format: ADME, organism-based; parameters: dose 20 mg/kg, dosed compound name [14C]Sunitinib; settings: in vivo, po
[9] = tested on: Lung; assay: Drug concentration in female Lister Hooded pigmented rat lung assessed as radioactivity per gram of tissue at 20 mg/kg administered as single dose via gastric gavage measured after 24 hrs by autoradiographic analysis; format: ADME, organism-based; parameters: dose 20 mg/kg, dosed compound name [14C]Sunitinib; settings: in vivo, po
Procedure, shortened: (§2)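 Lister Hooded (pigmented) rats, ca 7-8 weeks old, acclimated 7 days, given [14C]sunitinib L-malate by gastric gavage at 20 mg/kg (15 mg freebase/kg, 100 µCi/kg). One male and one female killed by CO2 at 24, 72, 168 and 336 h. Carcasses frozen in solid CO2/hexane and embedded in frozen cellulose. 30 µm sagittal cryosections were freeze-dried. Tissue radioactivity measured by quantitative whole-body autoradiography against calibration standards, with background subtracted.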

[10] = tested on: Liver; assay: Drug concentration in male albino rat liver assessed as radioactivity per gram of tissue at 20 mg/kg administered as single dose via gastric gavage measured after 24 hrs by autoradiographic analysis; format: ADME, organism-based; parameters: dose 20 mg/kg, dosed compound name [14C]Sunitinib; settings: in vivo, po
[11] = tested on: Ovary; assay: Drug concentration in female albino rat ovary assessed as radioactivity per gram of tissue at 20 mg/kg administered as single dose via gastric gavage measured after 72 hrs by autoradiographic analysis; format: ADME, organism-based, Female gonad; parameters: dose 20 mg/kg, dosed compound name [14C]Sunitinib; settings: in vivo, po; procedure, shortened: as §1
[12] = tested on: Kidney; assay: Drug concentration in female albino rat kidney assessed as radioactivity per gram of tissue at 20 mg/kg administered as single dose via gastric gavage measured after 24 hrs by autoradiographic analysis; format: ADME, organism-based; parameters: dose 20 mg/kg, dosed compound name [14C]Sunitinib; settings: in vivo, po; procedure, shortened: as §1
[13] = Drug concentration in female Lister Hooded pigmented rat eye assessed as radioactivity per gram of tissue at 20 mg/kg administered as single dose via gastric gavage measured after 168 hrs by autoradiographic analysis; format: ADME, organism-based; parameters: dose 20 mg/kg, dosed compound name [14C]Sunitinib; settings: in vivo, po; procedure, shortened: as §2
[14] = tested on: Liver; assay: Drug concentration in male albino rat liver assessed as radioactivity per gram of tissue at 20 mg/kg administered as single dose via gastric gavage measured after 3 hrs by autoradiographic analysis; format: ADME, organism-based; parameters: dose 20 mg/kg, dosed compound name [14C]Sunitinib; settings: in vivo, po
[15] = Drug concentration in male Lister Hooded pigmented rat skeletal muscle assessed as radioactivity per gram of tissue at 20 mg/kg administered as single dose via gastric gavage measured after 168 hrs by autoradiographic analysis; format: ADME, organism-based; parameters: dose 20 mg/kg, dosed compound name [14C]Sunitinib; settings: in vivo, po
[16] = tested on: Cynomolgus monkey; assay: Cmax as total radioactivity in male cynomolgus monkey plasma at 6 mg/kg, po administered as single dose by LC/MS/MS analysis; format: ADME, organism-based, Macaca fascicularis; parameters: dose 6 mg/kg, dosed compound name [14C]Sunitinib, route oral; settings: in vivo
Procedure, shortened: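 Cynomolgus monkeys of both sexes received one oral gavage of [14C]sunitinib L-malate at 6 mg/kg (37 µCi/kg). Femoral-vein blood was taken into heparin from 0.5 to 336 h. Plasma was kept cold and protected from light, then stored at -80 °C. Total radioactivity was by scintillation counting and sunitinib by methanol-extraction LC-MS-MS. Cmax was from raw data, t½ from the log-linear terminal slope, AUC(0-∞) by linear trapezoidal rule.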

[17] = tested on: Stomach; assay: Drug concentration in male Lister Hooded pigmented rat stomach assessed as radioactivity per gram of tissue at 20 mg/kg administered as single dose via gastric gavage measured after 24 hrs by autoradiographic analysis; format: ADME, organism-based; parameters: dose 20 mg/kg, dosed compound name [14C]Sunitinib; settings: in vivo, po
[18] = tested on: Rattus norvegicus; assay: Total drug recovery in female Sprague-Dawley rat at 15 mg/kg, po administered as single dose during 0 to 72 hrs by liquid scintillation counting; format: ADME, organism-based; parameters: dose 15 mg/kg, dosed compound name [14C]Sunitinib, route oral; settings: in vivo
[19] = tested on: Spinal cord; assay: Drug concentration in male Lister Hooded pigmented rat spinal cord assessed as radioactivity per gram of tissue at 20 mg/kg administered as single dose via gastric gavage measured after 168 hrs by autoradiographic analysis; format: ADME, organism-based; parameters: dose 20 mg/kg, dosed compound name [14C]Sunitinib; settings: in vivo, po
[20] = tested on: Liver; assay: Drug concentration in female albino rat liver assessed as radioactivity per gram of tissue at 20 mg/kg administered as single dose via gastric gavage measured after 24 hrs by autoradiographic analysis; format: ADME, organism-based; parameters: dose 20 mg/kg, dosed compound name [14C]Sunitinib; settings: in vivo, po; procedure, shortened: as §1
[21] = tested on: Zone of skin; assay: Drug concentration in female albino rat abdomen skin assessed as radioactivity per gram of tissue at 20 mg/kg administered as single dose via gastric gavage measured after 3 hrs by autoradiographic analysis; format: ADME, organism-based; parameters: dose 20 mg/kg, dosed compound name [14C]Sunitinib; settings: in vivo, po
Procedure, shortened: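 Sprague Dawley (albino) rats, ca 7-8 weeks old, received a single gastric-gavage dose of [14C]sunitinib L-malate at 20 mg/kg (15 mg freebase/kg, 100 µCi/kg). One animal per sex killed by CO2 at 3, 6, 24, 72 and 168 h, then frozen in CO2/hexane. 30 µm sagittal sections were cut and freeze-dried. Radioactivity per gram quantified by whole-body autoradiography using regression against standards. LOQ 0.04–0.06 µg freebase equiv/g.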

[22] = tested on: Adrenal; assay: Drug concentration in male albino rat adrenal assessed as radioactivity per gram of tissue at 20 mg/kg administered as single dose via gastric gavage measured after 3 hrs by autoradiographic analysis; format: ADME, organism-based; parameters: dose 20 mg/kg, dosed compound name [14C]Sunitinib; settings: in vivo, po
[23] = Drug concentration in male Lister Hooded pigmented rat pituitary gland assessed as radioactivity per gram of tissue at 20 mg/kg administered as single dose via gastric gavage measured after 24 hrs by autoradiographic analysis; format: ADME, organism-based; parameters: dose 20 mg/kg, dosed compound name [14C]Sunitinib; settings: in vivo, po
[24] = Drug recovery in urine of male cynomolgus monkey at 6 mg/kg, po administered as single dose during 0 to 336 hrs by liquid scintillation counting; format: ADME, organism-based, Macaca fascicularis; parameters: dose 6 mg/kg, dosed compound name [14C]Sunitinib, route oral; settings: in vivo
[25] = tested on: Lung; assay: Drug concentration in male albino rat lung assessed as radioactivity per gram of tissue at 20 mg/kg administered as single dose via gastric gavage measured after 3 hrs by autoradiographic analysis; format: ADME, organism-based; parameters: dose 20 mg/kg, dosed compound name [14C]Sunitinib; settings: in vivo, po
[26] = tested on: Small intestine; assay: Drug concentration in female albino rat small intestine assessed as radioactivity per gram of tissue at 20 mg/kg administered as single dose via gastric gavage measured after 72 hrs by autoradiographic analysis; format: ADME, organism-based; parameters: dose 20 mg/kg, dosed compound name [14C]Sunitinib; settings: in vivo, po

## CCN(CC)CCNC(=O)c1c(C)[nH]c(/[14CH]=C2\C(=O)Nc3ccc(F)cc32)c1C.O=C(O)C[C@H](O)C(=O)O
[1]
  Radiolabel recovery: 0.31 ugequiv
[2]
  AUC: 82039 ng.Eq.hr/ml
[3]
  beta t1/2: 28.2 h
[4]
  Radiolabel recovery: 0.3 ugequiv
[5]
  Radiolabel recovery: 0.82 ugequiv
[6]
  Radiolabel recovery: 11.63 ugequiv
[7]
  Radiolabel recovery: 1.1%
[8]
  Radiolabel recovery: 2.27 ugequiv
[9]
  Radiolabel recovery: 2.79 ugequiv
[10]
  Radiolabel recovery: 1.7 ugequiv
[11]
  Radiolabel recovery: 0.09 ugequiv
[12]
  Radiolabel recovery: 4.79 ugequiv
[13]
  Radiolabel recovery: 73.04 ugequiv
[14]
  Radiolabel recovery: 15.71 ugequiv
[15]
  Radiolabel recovery: 0.06 ugequiv
[16]
  Cmax: 243 ngequiv/ml
[17]
  Radiolabel recovery: 0.67 ugequiv
[18]
  Radiolabel recovery: 82.5%
[19]
  Radiolabel recovery: 0.06 ugequiv
[20]
  Radiolabel recovery: 2.8 ugequiv
[21]
  Radiolabel recovery: 3.16 ugequiv
[22]
  Radiolabel recovery: 25.22 ugequiv
[23]
  Radiolabel recovery: 7.71 ugequiv
[24]
  Radiolabel recovery: 4.8%
[25]
  Radiolabel recovery: 20.7 ugequiv
[26]
  Radiolabel recovery: 0.08 ugequiv
